Hits are enriched below; roughly 2% of the tested compounds scored in any of these assays.
STAT3 act – STAT3 signaling activation; 190,000 compounds, 0.91% hits; activation (% of control), % at 5.6 µM; U3A cells, IL-6 STAT3-luciferase reporter, luminescence; 100% = signal with IL-6 EC80 alone;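 active = activation above the screen-wide mean of compound activation plus 3 SD, cut at about 130% in these data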;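 note: 0% = background luminescence of wells with medium and substrate only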
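Test system: STAT3-luciferase reporter U3A cells; Detection: reporter luminescence signal; Times: 1 h compound pre-exposure, 6 h IL-6 stimulation, 37 °C; Benchmarks: IL-6-only high control; Also added: IL-6 stimulus at 33 ng/mL final.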
HSP90 inh – blocks HSP90-mediated luciferase refolding in reticulocyte lysate. AID 1789. 290,000 compounds, 0.91% hits. Rabbit reticulocyte lysate, luciferase refolding luminescence, 3 h. inhibition, % at 5.6 µM;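 active = inhibition above the screen-wide mean plus 3 SD, computed separately per campaign, cut at about 16% in these data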;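 note: 0% = DMSO wells and 100% = 60 µM geldanamycin wells; inhibitors lower the luminescence because luciferase stays unfolded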
STAT1 blocker – inhibitors of IFN-gamma induced STAT1 signaling | AID 920 | 200,000 compounds, 0.35% hits | inhibition, % at 5.5 µM | NIH 3T3 STAT1-luciferase reporter, luminescence;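 active = inhibition above a set limit, the mean inhibition across all tested compounds plus 3 SD, cut at about 34% in these data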;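 note: 0% = IFN-gamma with DMSO and 100% = IFN-gamma with 300 µM nifuroxazide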
STAT3 inh-1 – reduces IL-6 driven STAT3 reporter signal. U3A cells, IL-6 STAT3-luciferase reporter, luminescence; host cell line lacks STAT1. inhibition, % at 5.5 µM. AID 862. 190,000 compounds, 0.89% hits;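 active = inhibition above the mean inhibition across all screened compounds plus 3 SD, cut at about 44% in these data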;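 note: 0% = DMSO only wells and 100% = 100 µM nifuroxazide control wells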
STAT3 inh-2 – confirmation of STAT3 signaling inhibitors; shares compounds with STAT3 inh-1; U3A cells, IL-6 STAT3 luciferase reporter, luminescence; cell line lacks STAT1; inhibition, % at 5.7 µM; 1,200 compounds, 45% hits; AID 1265;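 active = inhibition above the hit cutoff computed for the primary STAT3 screen, cut at about 44% in these data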;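 note: 0% = IL-6 plus DMSO and 100% = IL-6 plus nifuroxazide control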
NFkB inh 2 – counter-screen for STAT3 inhibitors: NF-kappaB inhibition | shares compounds with STAT3 inh-1 | inhibition, % at 5.7 µM | 1,200 compounds, 36% hits | AID 1308 | HEK293T NF-kB luciferase reporter, TNF-alpha induced;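 active = inhibition above the mean of solvent-only control wells plus 3 SD, cutoff set per campaign, cut at about 13% in these data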;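 note: 0% = TNF-alpha with DMSO and 100% = TNF-alpha with MG high control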
STAT1 inh STAT3c – inhibits STAT1, counter-screen to STAT3 inhibitors; AID 1317; NIH 3T3 STAT1-luciferase reporter, IFN-gamma induced, luminescence; 1,200 compounds, 27% hits; inhibition, % at 5.7 µM; shares compounds with STAT3 inh-1;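 active = inhibition above the mean plus 3 SD of solvent-only control wells, limit set per screening run, cut at about 16% in these data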;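 note: 0% = DMSO with IFN-gamma and 100% = nifuroxazide control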
* marks the source's active call; other numbers are inactive results; . = no result shown.

SMILES | STAT3 act | HSP90 inh | STAT1 blocker | STAT3 inh-1 | STAT3 inh-2 | NFkB inh 2 | STAT1 inh STAT3c
Cc1ccc(OCC(=O)c2cc(C)n(-c3ccccc3)c2C)c([N+](=O)[O-])n1 | 50 | 1 | 27 | 61* | 45* | 15* | 3
CCc1n[nH]c2c1/C(=N\O)CC(c1ccccc1)C2 (configuration not stated) | 65 | -2 | -2 | 44* | 30 | 10 | 10
Fc1cccc(-c2cc3nc4c(c(NCc5ccco5)n3n2)CCCC4)c1 | 92 | -2 | -48 | 15 | . | . | .
Clc1ccc(-c2nc3nc4ccccc4nc3n2Cc2ccco2)cc1 | 100 | 3 | -30 | 4 | . | . | .
COc1cc(S(=O)(=O)n2nnc3ccccc32)c(OC)cc1Cl | 86 | 1 | 35* | 18 | . | . | .
CCOC(=O)c1sc(Nc2nc3c(OC)cccc3s2)nc1C | 136* | 2 | -9 | -35 | . | . | .
O=C(Nc1ccc(F)c(F)c1)c1ccc(F)c(S(=O)(=O)N2CCOCC2)c1 | 65 | 3 | 14 | 46* | 19 | 6 | 2
Cc1ccc2nc(-c3ccc(NC(=O)COC(=O)c4ccc([N+](=O)[O-])o4)cc3)sc2c1 | 55 | 2 | -62 | 55* | 35 | -9 | -67
CCCCCCCn1c2c(c(=N)c3c1CCC3)CCCC2 | 34 | 3 | 24 | 81* | 88* | 37* | 28*
O=c1[nH]c(CSc2ccccn2)nc2c1oc1ccccc12 | 43 | 7 | 18 | 71* | 18 | -8 | -62
CCN1CCN(S(=O)(=O)c2cc(OCC(=O)NC3CCCCC3)c(C)cc2Cl)CC1 | 38 | 0 | 21 | 77* | 57* | 19* | 8
O=C(Oc1ccc2ccc(O)cc2c1)C1CCCCC1 | 104 | -2 | -3 | 1 | . | . | .
CCCCN1C(=S)SC(C)(C)C1/[N+]([O-])=C/c1ccc(S(=O)(=O)NC)cc1 (configuration not stated) | . | 1 | . | . | . | . | .
O=C(Cc1c[nH]c2ccccc12)Nc1ccccc1N1CCOCC1 | 126 | 1 | 11 | -23 | . | . | .
COc1cccc(-c2nc(N3CCN(c4ccccc4)CC3)c3ccccc3n2)c1O | 115 | 0 | 7 | -8 | . | . | .
COC(=O)c1sccc1NC(=O)CC1C(=O)NCCN1C(=O)c1ccc(N(C)C)cc1 (configuration not stated) | . | 0 | . | . | . | . | .
CC(Oc1ccccc1)C(=O)N=C1SC2CS(=O)(=O)CC2N1c1ccccc1 (configuration not stated) | . | 1 | . | . | . | . | .
Cc1nnc(SCC(=O)c2ccc(Br)cc2)s1 | 93 | 3 | -12 | 16 | . | . | .
Cc1c(C(=O)Nc2ccc(Cl)cc2)c2ccccn2c1CCc1ccncc1 | 110 | 4 | 13 | -12 | . | . | .
COc1ccc(-n2cnnc2SCC(=O)c2cc(C)n(Cc3cccs3)c2C)cc1 | 99 | 1 | -6 | 9 | . | . | .
COC(=O)C(O)(NC(=O)OCc1ccccc1)C(F)(F)F (configuration not stated) | 96 | 1 | 12 | 11 | . | . | .
O=C(NCc1cccc(Cl)c1)c1cc(COc2ccc3ncccc3c2)on1 | 64 | 6 | 28 | 45* | 62* | 15* | 21*
O=C1C=C(Nc2ccccc2C(=O)O)c2ccccc2C1=O | . | 2 | . | . | . | . | .
Cc1cc(NCc2ccccc2)n2ncc(-c3ccccc3)c2n1 | . | 2 | . | . | . | . | .
Cc1ccc(NC(=O)Cc2nn(C)c(=O)c3ccccc23)cc1F | 30 | 5 | 30 | 85* | 77* | 25* | 23*
SMILES | STAT3 act | HSP90 inh | STAT1 blocker | STAT3 inh-1 | STAT3 inh-2 | NFkB inh 2 | STAT1 inh STAT3c
Cc1ccc(C(=O)/C=C/Nc2cccc(O)c2)cc1 | 24 | 4 | 7 | 94* | 90* | 32* | 34*
CCCCn1c2c(c(=N)c3c1CCC3)CCC2 | 63 | 2 | 24 | 53* | 33 | -1 | 22*
Cc1ccc(C(OCC(O)CNC(CO)C(O)c2ccc([N+](=O)[O-])cc2)c2ccccc2)cc1 (configuration not stated) | . | 6 | . | . | . | . | .
O=C(C(Cl)Cl)N1c2ccccc2OCC1c1ccccc1 (configuration not stated) | 63 | 2 | -20 | 50* | 33 | 9 | -2
CC(=O)N1CCc2cc(S(=O)(=O)Nc3cccc(C(F)(F)F)c3)ccc21 | 63 | 1 | 21 | 44* | 39 | 2 | 19*
Cc1ccc(N2CC(C(=O)NCCS(=O)(=O)N3CCN(c4ccccc4)CC3)CC2=O)cc1C (configuration not stated) | . | -3 | . | . | . | . | .
CC(C)Cn1c(=O)[nH]c(=O)c2c(C(F)(F)F)cc(-c3ccccc3)nc21 | . | 6 | . | . | . | . | .
COc1ccc(OCC(=O)C2CC2)c(C#N)c1 | . | 2 | . | . | . | . | .
Cc1ccc2[nH]c(=O)c3cc(C(=O)NC(C)C)sc3c2c1 | . | -1 | . | . | . | . | .
O=C(NCc1cccc(Cl)c1)c1ccc2c(c1)OCCO2 | . | -4 | . | . | . | . | .
CCOC(=O)N1CCC(NC(=O)C2CCN(c3nc(-c4ccc(OC)cc4)no3)CC2)CC1 | 63 | -1 | 8 | 50* | 38 | 12 | 12
COc1ccc(-c2nnc(SCC(=O)c3cc(C)n(Cc4cccs4)c3C)o2)cc1 | 104 | 5 | 2 | -1 | . | . | .
COC(=O)c1ccc(N=NNc2ccc(C(=O)OC)cc2)cc1 | 106 | 16* | -54 | -9 | . | . | .
COc1ccccc1N1CCN(C(=O)CSc2nnc3n2C(C)(C)Cc2ccccc2-3)CC1 | 52 | 1 | 20 | 57* | 53* | 14* | 19*
N#Cc1ccccc1OCCN1C(=O)c2ccccc2C1=O | 103 | -6 | -24 | 0 | . | . | .
CC1(C)CC(=O)c2sc(NC(=O)c3cccs3)nc2C1 | 66 | 5 | 8 | 44* | 18 | -14 | -10
COc1cc(-n2nc(C)c3c2OC(N)=C(C#N)C3c2ccccc2)c(Cl)c(Br)c1O (configuration not stated) | 129 | 17* | 1 | -29 | . | . | .
COc1cc2c(cc1OC)C(c1ccc(-c3ccc(Cl)cc3Cl)o1)=NCC2 | 52 | 3 | 5 | 63* | 53* | 16* | -3
O=C(N/N=C/c1ccncc1)c1ccccn1 | . | 2 | . | . | . | . | .
CCOC(=O)c1ccc(NC(=O)c2ccc(C)c(S(=O)(=O)N3CCOCC3)c2)cc1 | 40 | -3 | 8 | 72* | 69* | 22* | 14
CC(=O)Nc1ccc2oc(-c3cc(F)c(F)cc3Cl)nc2c1 | 63 | -1 | -37 | 46* | 32 | -24 | -91
O=C(OCC(=O)C12CC3CC(CC(C3)C1)C2)c1cnccn1 | . | 5 | . | . | . | . | .
COc1ccc(-c2cc(C(=O)Nc3cc(C)n(Cc4ccc(Cl)cc4)n3)no2)cc1OC | 38 | -1 | 13 | 74* | 71* | 29* | 2
Cn1c(=O)c(-c2ccccc2N)nc2ccccc21 | 116 | 1 | 5 | -11 | . | . | .
Cc1ccc(C)c(NC(=S)N(CCN(C)C)C(C)c2ccccn2)c1 (configuration not stated) | 98 | 3 | 1 | 12 | . | . | .
O=S(=O)(NCC1CCCO1)c1ccc(-c2ccc(S(=O)(=O)NCC3CCCO3)cc2)cc1 (configuration not stated) | 38 | 0 | 25 | 78* | 84* | 33* | 22*
O=C(/C=C/Nc1cccc(O)c1)c1ccccc1 | 32 | -4 | 7 | 86* | 65* | -3 | 2
FC(F)(F)c1cnc(-c2cnc(-c3ccccn3)nc2)c(Cl)c1 | 63 | 8 | -9 | 48* | 16 | -23 | -57
CC(C)NC(=O)CN1C(=O)c2ccccc2S1(=O)=O | 99 | 0 | -3 | 4 | . | . | .

Source: PubChem
